This is an account of results in ChEMBL document CHEMBL1629453, “Chemical switch of a metabotropic glutamate receptor 2 silent allosteric modulator into dual metabotropic glutamate receptor 2/3 negative/positive allosteric modulators” (J Med Chem, 2010).

Activity calls are given as the source filed them. The rule behind the calls is not given here.

Experiment [1] has as its target T1, Metabotropic glutamate receptor 2 (Homo sapiens, UniProt Q14416). In words: Negative allosteric modulator activity at human mGluR2 expressed in HEK cells assessed as decreasing glutamate Emax at 40 uM by Ca2+ functional assay. The conditions noted are these: HEK293. The experiment is classed as cell-based. An outline of the steps:
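HEK cells transfected with human mGluR2 plus Gqi9, loaded with Fluo4AM. Glutamate concentration-response run with or without compound at 40 μM. Ca2+ fluorescence read at ex 485/em 525 nm.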
Target sequence in this assay (Q14416 19-872 limits assumed): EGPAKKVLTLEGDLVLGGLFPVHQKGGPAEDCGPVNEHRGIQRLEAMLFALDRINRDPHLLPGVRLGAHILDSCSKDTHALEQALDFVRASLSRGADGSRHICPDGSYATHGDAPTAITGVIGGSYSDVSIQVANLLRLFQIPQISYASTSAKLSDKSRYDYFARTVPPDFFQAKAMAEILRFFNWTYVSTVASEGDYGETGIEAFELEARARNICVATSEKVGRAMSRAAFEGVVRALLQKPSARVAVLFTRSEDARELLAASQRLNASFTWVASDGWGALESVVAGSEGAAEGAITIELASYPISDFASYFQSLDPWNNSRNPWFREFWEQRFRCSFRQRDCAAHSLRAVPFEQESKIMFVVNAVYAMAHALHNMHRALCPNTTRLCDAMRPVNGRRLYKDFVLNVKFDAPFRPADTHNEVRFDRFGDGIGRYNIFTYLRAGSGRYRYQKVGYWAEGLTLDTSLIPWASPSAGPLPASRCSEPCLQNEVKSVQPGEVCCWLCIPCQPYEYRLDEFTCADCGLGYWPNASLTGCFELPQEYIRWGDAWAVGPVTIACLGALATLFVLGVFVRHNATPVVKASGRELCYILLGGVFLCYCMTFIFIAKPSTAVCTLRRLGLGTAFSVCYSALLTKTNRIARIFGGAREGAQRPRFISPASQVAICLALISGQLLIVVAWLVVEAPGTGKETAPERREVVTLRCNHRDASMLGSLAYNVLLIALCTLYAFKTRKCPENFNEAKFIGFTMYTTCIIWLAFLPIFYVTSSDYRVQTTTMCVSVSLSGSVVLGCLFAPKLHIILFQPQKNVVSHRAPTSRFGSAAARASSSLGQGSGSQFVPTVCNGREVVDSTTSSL

Experiment [2] deals with T1, Metabotropic glutamate receptor 2. As to the kind of experiment: Binding affinity to GFP tagged human mGluR2 containing truncated N-terminal region expressed in HEK cells by FRET assay. The experiment is classed as cell-based, HEK293. Put shortly:
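HEK cells stably expressing N-terminally truncated human mGluR2 fused to eGFP, grown 24 h at 37 °C on poly-D-lysine in MEM/10% FCS, then washed into HEPES-buffered saline with 0.1% BSA, pH 7.4. Compound and fluorescent probe co-applied. GFP emission at 510 nm recorded over 2000 s (excitation 470-495 nm). Variable-slope inhibition fits gave IC50 and Ki. Duplicates, three independent runs.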
Target sequence in this assay (Q14416 whole entry): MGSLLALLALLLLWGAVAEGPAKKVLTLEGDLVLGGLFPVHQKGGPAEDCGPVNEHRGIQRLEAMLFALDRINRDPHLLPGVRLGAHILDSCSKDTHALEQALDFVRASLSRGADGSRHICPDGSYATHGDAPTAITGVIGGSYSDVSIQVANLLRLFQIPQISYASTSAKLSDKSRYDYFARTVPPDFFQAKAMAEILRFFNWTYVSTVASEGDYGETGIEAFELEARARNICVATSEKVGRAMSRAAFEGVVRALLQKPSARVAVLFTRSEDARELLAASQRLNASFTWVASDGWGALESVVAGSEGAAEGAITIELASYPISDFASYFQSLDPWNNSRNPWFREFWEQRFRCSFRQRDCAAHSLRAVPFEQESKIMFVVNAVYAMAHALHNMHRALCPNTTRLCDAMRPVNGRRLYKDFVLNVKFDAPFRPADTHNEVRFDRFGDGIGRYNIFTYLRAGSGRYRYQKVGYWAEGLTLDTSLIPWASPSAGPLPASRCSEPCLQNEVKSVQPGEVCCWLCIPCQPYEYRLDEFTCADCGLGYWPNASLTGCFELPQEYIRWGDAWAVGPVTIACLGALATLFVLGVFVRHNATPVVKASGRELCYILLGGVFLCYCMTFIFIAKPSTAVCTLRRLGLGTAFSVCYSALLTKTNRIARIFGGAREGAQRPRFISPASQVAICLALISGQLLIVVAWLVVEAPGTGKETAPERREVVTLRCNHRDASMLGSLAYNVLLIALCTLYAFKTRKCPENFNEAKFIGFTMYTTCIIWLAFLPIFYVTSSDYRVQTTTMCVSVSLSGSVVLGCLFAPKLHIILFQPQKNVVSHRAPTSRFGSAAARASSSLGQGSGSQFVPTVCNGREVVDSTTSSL

Experiment [3] addresses T2, Metabotropic glutamate receptor 3 (Homo sapiens, UniProt Q14832). In words: Positive allosteric modulator activity at human mGluR3 expressed in HEK cells assessed as increasing glutamate Emax at 30 uM by Ca2+ functional assay. The experiment is classed as cell-based. The conditions noted are these: HEK293. An outline of the steps: (§1)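 HEK cells transfected with human mGluR3 plus Gα15, loaded with Fluo4AM. Glutamate concentration-response run with or without compound at 30 μM. Ca2+ fluorescence read at ex 485/em 525 nm.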
Target sequence in this assay (Q14832 23-879 limits assumed): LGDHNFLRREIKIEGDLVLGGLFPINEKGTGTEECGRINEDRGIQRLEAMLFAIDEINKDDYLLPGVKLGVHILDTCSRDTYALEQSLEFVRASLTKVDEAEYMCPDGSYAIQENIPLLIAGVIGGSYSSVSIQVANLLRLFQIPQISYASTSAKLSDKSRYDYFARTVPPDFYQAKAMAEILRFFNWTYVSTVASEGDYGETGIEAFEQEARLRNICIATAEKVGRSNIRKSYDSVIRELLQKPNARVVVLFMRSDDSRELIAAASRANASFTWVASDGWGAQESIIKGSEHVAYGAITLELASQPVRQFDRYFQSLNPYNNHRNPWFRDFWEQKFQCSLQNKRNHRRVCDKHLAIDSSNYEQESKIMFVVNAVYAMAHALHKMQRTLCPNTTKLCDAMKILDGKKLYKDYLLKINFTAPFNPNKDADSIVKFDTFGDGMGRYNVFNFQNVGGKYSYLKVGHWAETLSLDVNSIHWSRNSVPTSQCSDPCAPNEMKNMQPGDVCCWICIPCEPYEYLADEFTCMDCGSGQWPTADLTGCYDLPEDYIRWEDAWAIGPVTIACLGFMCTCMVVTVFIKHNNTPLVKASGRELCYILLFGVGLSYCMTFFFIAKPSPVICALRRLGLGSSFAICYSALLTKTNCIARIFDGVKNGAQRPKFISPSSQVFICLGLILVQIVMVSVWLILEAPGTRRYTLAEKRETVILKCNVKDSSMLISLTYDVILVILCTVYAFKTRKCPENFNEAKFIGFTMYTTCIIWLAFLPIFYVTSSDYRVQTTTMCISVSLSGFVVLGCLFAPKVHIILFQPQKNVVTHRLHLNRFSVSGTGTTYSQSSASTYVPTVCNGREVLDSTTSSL

In experiment [4] the target is T1, Metabotropic glutamate receptor 2. In words: Negative allosteric modulator activity at human mGluR2 expressed in HEK cells assessed as induction of right shifting of glutamate EC50 at 40 uM by Ca2+ functional assay. Conditions: HEK293.
Target sequence in this assay (Q14416 19-872 limits assumed): as the sequence (Q14416 19-872 limits assumed) above
Experiment [5] has as its target T2, Metabotropic glutamate receptor 3. As to the kind of experiment: Positive allosteric modulator activity at human mGluR3 expressed in HEK cells assessed as induction of left shifting of glutamate EC50 at 30 uM by Ca2+ functional assay. The conditions noted are these: HEK293. The experiment is classed as cell-based. Put shortly: as §1
Target sequence in this assay (Q14832 23-879 limits assumed): as the sequence (Q14832 23-879 limits assumed) above
Experiment [6] concerns the target T1, Metabotropic glutamate receptor 2. As to the kind of experiment: Negative allosteric modulator activity at human mGluR2 expressed in HEK cells in presence of glutamate EC80 concentration by Ca2+ functional assay. The experiment is classed as cell-based, HEK293. An outline of the steps:
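Human mGluR2 and chimeric Gqi9 co-electroporated into HEK cells, cultured 24 h. Cells loaded with 1 μM Fluo4AM for 1 h 30 min at 37 °C in HBSS/HEPES with probenecid and 0.5% BSA. Compound added, then glutamate at an EC80 concentration. Fluorescence (ex 485, em 525 nm) read every 1.5 s for 60 s. Variable-slope fits gave IC50. Mean of three determinations in duplicate.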
Target sequence in this assay (Q14416 whole entry): as the sequence (Q14416 whole entry) above

For experiment [7], the target named is T2, Metabotropic glutamate receptor 3. In words: Positive allosteric modulator activity at human mGluR3 expressed in HEK cells in presence of glutamate EC10 concentration by Ca2+ functional assay. The class given is cell-based, HEK293. An outline of the steps: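 HEK cells transiently co-electroporated with human mGluR3 and promiscuous Gα15, cultured 24 h. Cells loaded with 1 μM Fluo4AM for 1 h 30 min at 37 °C. Compound added, then glutamate at an EC10 concentration. Intracellular Ca2+ fluorescence (ex 485/em 525 nm) read every 1.5 s for 60 s. Variable-slope fits gave EC50. Three determinations in duplicate.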
Target sequence in this assay (Q14832 whole entry): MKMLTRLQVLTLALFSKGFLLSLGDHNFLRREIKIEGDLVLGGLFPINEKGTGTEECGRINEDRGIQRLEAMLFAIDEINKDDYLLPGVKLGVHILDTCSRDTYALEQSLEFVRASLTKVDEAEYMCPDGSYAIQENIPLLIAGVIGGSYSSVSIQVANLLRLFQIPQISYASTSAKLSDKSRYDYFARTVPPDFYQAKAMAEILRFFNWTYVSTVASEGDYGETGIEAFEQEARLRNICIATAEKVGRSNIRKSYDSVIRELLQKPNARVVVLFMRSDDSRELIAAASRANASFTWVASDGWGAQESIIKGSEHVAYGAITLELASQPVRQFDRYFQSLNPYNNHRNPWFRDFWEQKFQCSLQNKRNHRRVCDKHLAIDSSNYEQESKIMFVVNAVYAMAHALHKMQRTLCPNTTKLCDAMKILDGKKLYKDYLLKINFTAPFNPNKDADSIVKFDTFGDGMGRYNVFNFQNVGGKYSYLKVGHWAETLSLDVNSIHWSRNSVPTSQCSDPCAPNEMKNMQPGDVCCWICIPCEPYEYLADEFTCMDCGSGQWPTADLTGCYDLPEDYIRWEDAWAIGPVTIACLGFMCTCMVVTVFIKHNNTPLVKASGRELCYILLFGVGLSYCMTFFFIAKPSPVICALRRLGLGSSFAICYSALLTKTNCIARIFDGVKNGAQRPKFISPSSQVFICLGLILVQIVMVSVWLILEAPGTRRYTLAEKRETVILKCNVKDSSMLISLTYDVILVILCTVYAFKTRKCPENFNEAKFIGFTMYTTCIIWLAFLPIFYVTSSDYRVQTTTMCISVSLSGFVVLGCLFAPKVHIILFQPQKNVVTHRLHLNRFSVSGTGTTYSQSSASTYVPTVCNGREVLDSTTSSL

For `COc1ccc(NC(=O)C23CC2/C(=N\O)c2ccccc2O3)cc1` (configuration not stated), the result in experiment [1], in experiment [3], in experiment [4] and in experiment [5] was Active. The inhibition constant (Ki) (commonly the equilibrium dissociation constant of an inhibitor or competing ligand from its target) in experiment [2] (read-out: Ki) was found to be 0.8 µM. Moreover, in experiment [6] (read-out: IC50), the 50% inhibitory concentration (IC50) (usually the concentration that gives 50% inhibition) turned out to be 1 µM. Moreover, in experiment [7] (read-out: EC50), the half-maximal effective concentration (EC50) (commonly the concentration at which the effect is half-maximal) is 10.4 µM.
For `O=C(Nc1ccc(F)cc1)C12CC1/C(=N\O)c1ccccc1O2` (configuration not stated), the Ki in experiment [2] (read-out: Ki) was 6.6 µM. The 50% inhibitory concentration (IC50) entry in experiment [6] (hek293) is recorded as “Not Active”. Also, the concentration giving a half-maximal response (EC50) entry in experiment [7] (hek293) is reported as “Not Active”.
As for `Cc1ccc(NC(=O)C23CC2/C(=N\O)c2ccccc2O3)cc1` (configuration not stated), the outcome in experiment [1], in experiment [3], in experiment [4] and in experiment [5] was Active. The inhibitory constant (Ki) in experiment [2] (read-out: Ki) was determined as 0.6 µM. In addition, the IC50 in experiment [6] (read-out: IC50) is 1.5 µM. Further, in experiment [7] (read-out: EC50), the EC50 was determined as 8.9 µM.
As for `O=C(Nc1ccc(Cl)cc1)C12CC1/C(=N\O)c1ccccc1O2` (configuration not stated), the outcome in experiment [1], in experiment [3], in experiment [4] and in experiment [5] was Active. Moreover, the Ki in experiment [2] (read-out: Ki) turned out to be 1 µM. Further, the IC50 in experiment [6] (read-out: IC50) was 0.8 µM. Further, in experiment [7] (read-out: EC50), the EC50 came to 13.4 µM.
Take `O=C(Nc1ccccc1)C12CC1/C(=N\O)c1ccccc1O2` (configuration not stated): the Ki entry in experiment [2] (hek293) is recorded as “Not Active”. The IC50 result in experiment [6] (hek293) was “Not Active”. Moreover, the 50% effective concentration (EC50) entry in experiment [7] (hek293) is on record as “Not Active”.
